One assay addresses Cannabinoid receptor 1 (Homo sapiens, UniProt P21554). Nature of the assay: biochemical. The format is cell-based, HEK293.
In the next assay the target is Cannabinoid receptor 2 (Homo sapiens, UniProt P34972). Kind of assay: Displacement of [3H]CP-55940 from human CB2 receptor expressed in HEK293 cells. The format is cell-based. In general terms: Loss of bound radioactivity is the signal in a displacement assay; it reports binding, not function.
The species entered for a further assay is Homo sapiens. Kind of assay: Selectivity for human CB2 receptor over human CB1 receptor. In a few lines: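 Ratio Ki(CB1)/Ki(CB2) from radioligand displacement on HEK-cell membranes expressing human CB1 or CB2. Ki derived from IC50 via Cheng-Prusoff. Final DMSO below 0.1%.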
The subject of assay [1] is Mus musculus. Nature of the assay: Analgesic activity in mouse assessed as inhibition of formalin-induced nociceptive response at 3 mg/kg, ip. The format is functional, organism-based. Set-up: dose 3 mg/kg. In a few lines:
(§1)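 Mice, 8-10 per group, randomly assigned; 1.25% formalin into dorsal hind paw. Drug given ip in 10% DMSO/0.9% NaCl 15 min before formalin; AM630 3 mg/kg ip given 5 min before compound. Licking, lifting, flinching, shaking and favoring timed in 5-min bins over 60 min; second phase 15-60 min. Two-way ANOVA with Bonferroni.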

Assay [2] concerns Mus musculus. Kind of assay: Analgesic activity in mouse assessed as inhibition of formalin-induced nociceptive response at 3 mg/kg, ip in presence of AM630. The format is functional, organism-based. Also on record: dose 3 mg/kg. In outline: as §1

The results in this text go back to ChEMBL document CHEMBL1156630, “Investigations on the 4-quinolone-3-carboxylic acid motif. 2. Synthesis and structure-activity relationship of potent and selective cannabinoid-2 receptor agonists endowed with analgesic activity in vivo” (J Med Chem, 2008).

Structures are written as SMILES. Activity calls are given as the source filed them. No cut-off for these calls is given here.

Broadly, the Ki is a dissociation constant, usually derived from enzyme kinetics or from competition with a known ligand. Low values mean tighter binding, high ones weaker binding.

Chain of Cannabinoid receptor 2 (P34972 whole entry): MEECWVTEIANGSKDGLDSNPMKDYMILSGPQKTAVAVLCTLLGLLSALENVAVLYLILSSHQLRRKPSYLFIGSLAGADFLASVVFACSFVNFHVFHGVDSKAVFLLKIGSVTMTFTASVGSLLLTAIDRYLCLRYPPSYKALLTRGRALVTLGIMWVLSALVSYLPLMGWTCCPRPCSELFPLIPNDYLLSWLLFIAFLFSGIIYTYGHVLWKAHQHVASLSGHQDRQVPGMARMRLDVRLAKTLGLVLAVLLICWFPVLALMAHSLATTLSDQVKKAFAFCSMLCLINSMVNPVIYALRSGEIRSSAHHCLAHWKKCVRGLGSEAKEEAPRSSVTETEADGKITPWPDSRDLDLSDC
Chain of Cannabinoid receptor 1 (P21554 whole entry): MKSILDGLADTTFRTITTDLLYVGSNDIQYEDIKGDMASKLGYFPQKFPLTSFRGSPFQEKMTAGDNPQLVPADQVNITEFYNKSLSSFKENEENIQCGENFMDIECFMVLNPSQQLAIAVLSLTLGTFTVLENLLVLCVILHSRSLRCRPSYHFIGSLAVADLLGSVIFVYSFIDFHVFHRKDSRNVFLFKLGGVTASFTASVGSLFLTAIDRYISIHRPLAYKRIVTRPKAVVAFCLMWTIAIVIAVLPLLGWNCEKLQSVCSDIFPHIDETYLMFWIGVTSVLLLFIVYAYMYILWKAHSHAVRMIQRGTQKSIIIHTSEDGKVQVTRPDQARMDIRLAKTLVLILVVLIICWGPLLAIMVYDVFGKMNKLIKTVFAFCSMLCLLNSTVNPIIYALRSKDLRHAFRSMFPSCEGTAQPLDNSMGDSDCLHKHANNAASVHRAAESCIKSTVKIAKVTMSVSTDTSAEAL

With `CCCCCn1cc(C(=O)NC23CC4CC(CC(C4)C2)C3)c(=O)c2ccc(F)cc21`, the figures for the Ki at Cannabinoid receptor 1 and at Cannabinoid receptor 2 were 30.5 nM and 0.8 nM, respectively. The Ratio Ki in the assay listed under Homo sapiens worked out at 38.1.
In the case of `CCCCCn1cc(C(=O)N[C@H](C)c2ccccc2)c(=O)c2ccc(N3CCCC3)cc21`, the inhibitory constant (Ki) at Cannabinoid receptor 1 was determined as 160 nM; on Cannabinoid receptor 2, 17.1 nM. Also, the Ratio Ki in the assay listed under Homo sapiens was 9.4.
The matching figures for `CCCCCn1cc(C(=O)NC23CC4CC(CC(C4)C2)C3)c(=O)c2cc(C(F)(F)F)ccc21`: 2520 nM, 11.6 nM and 217.
Consider `CCCCCn1cc(C(=O)NC23CC4CC(CC(C4)C2)C3)c(=O)c2cc(C(C)C)ccc21`, for which, in the assay with Mus musculus [1], the outcome was Active. Also, the result with Mus musculus [2] was inactive.
As for `C=CCCn1cc(C(=O)NC23CC4CC(CC(C4)C2)C3)c(=O)c2cc(Br)ccc21`, the inhibitory constant (Ki) was determined as 2680 nM at Cannabinoid receptor 1 and 23.8 nM at Cannabinoid receptor 2. Further, the Ratio Ki in the assay filed under Homo sapiens worked out at 113.
Consider `CCCCCn1cc(C(=O)NC23CC4CC(CC(C4)C2)C3)c(=O)c2c(OC)ccc(OC)c21`, for which the inhibition constant Ki on Cannabinoid receptor 1 was found to be 2100 nM; on Cannabinoid receptor 2, 52.6 nM. The Ratio Ki in the assay listed under Homo sapiens stood at 39.9.
For the compound `C=CCCCn1cc(C(=O)NC23CC4CC(CC(C4)C2)C3)c(=O)c2cc(Br)ccc21`, the Ki at Cannabinoid receptor 1 came out at 696 nM; on Cannabinoid receptor 2 it was 9.4 nM. Further, the Ratio Ki in the assay listed under Homo sapiens was found to be 74.4.
Turning to `CCCCCn1cc(C(=O)NC23CC4CC(CC(C4)C2)C3)c(=O)c2ccccc21`, the Ki on Cannabinoid receptor 1 turned out to be 42.1 nM; at Cannabinoid receptor 2 it was 4.7 nM. Moreover, the Ratio Ki in the assay filed under Homo sapiens worked out at 9.
`CCCCCn1cc(C(=O)NC23CC4CC(CC(C4)C2)C3)c(=O)c2cc(Sc3ccccc3)ccc21`: the Ki was found to be 640 nM at Cannabinoid receptor 1 and 3.4 nM at Cannabinoid receptor 2. Besides, in the assay listed under Homo sapiens, the Ratio Ki worked out at 189.
As to `CCCCCn1cc(C(=O)NC23CC4CC(CC(C4)C2)C3)c(=O)c2cc(/C=C/c3ccc(OC)cc3)ccc21`, the figures for the inhibition constant (Ki) at Cannabinoid receptor 1 and on Cannabinoid receptor 2 were 2630 nM and 55.9 nM, respectively. The Ratio Ki in the assay listed under Homo sapiens is 47.
Take `CCCCCn1cc(C(=O)NC23CC4CC(CC(C4)C2)C3)c(=O)c2cc(-c3ccccc3)ccc21`: the inhibitory constant (Ki) at Cannabinoid receptor 1 is more than 10000 nM; on Cannabinoid receptor 2 it was 3.8 nM. In addition, the Ratio Ki in the assay listed under Homo sapiens is more than 2670.
For `CCCCCn1cc(C(=O)NC23CC4CC(CC(C4)C2)C3)c(=O)c2ccc(Sc3ccccc3)cc21` the same measures were 5.3 nM, 1.6 nM and 3.3.
On to `CCCCCn1cc(C(=O)NC23CC4CC(CC(C4)C2)C3)c(=O)c2ccc([S+]([O-])c3ccccc3)cc21` (stereo unspecified), for which the results for the inhibition constant Ki on Cannabinoid receptor 1 and on Cannabinoid receptor 2 were 28 nM and 3.5 nM, respectively. Besides, in the assay filed under Homo sapiens, the Ratio Ki worked out at 8.
As to `CCCCCn1cc(C(=O)NC23CC4CC(CC(C4)C2)C3)c(=O)c2cc(Oc3ccc(F)c(Cl)c3)ccc21`, the Ki at Cannabinoid receptor 1 was determined as 739 nM; at Cannabinoid receptor 2 it was 16.1 nM. For the same compound, the Ratio Ki in the assay filed under Homo sapiens stood at 46.
The matching figures for `C=CCn1cc(C(=O)NC23CC4CC(CC(C4)C2)C3)c(=O)c2c(OC)ccc(OC)c21`: more than 10000 nM, 9.2 nM and more than 1090.
For `CCCCCn1cc(C(=O)NC23CC4CC(CC(C4)C2)C3)c(=O)c2cc(F)c(-n3cccc3)cc21` the same measures were 140 nM, 3.6 nM and 38.8.
Take `CCCCCn1cc(C(=O)NC23CC4CC(CC(C4)C2)C3)c(=O)c2cc(Br)ccc21`: the results for the Ki on Cannabinoid receptor 1 and on Cannabinoid receptor 2 were 996 nM and 14.3 nM, respectively. The Ratio Ki in the assay listed under Homo sapiens came out at 69.4.
The matching figures for `CCCCCn1cc(C(=O)N[C@H](C)c2ccccc2)c(=O)c2ccc(OCC)cc21`: 29.7 nM, 24.2 nM and 1.2.
For the compound `CCCCCn1cc(C(=O)NC23CC4CC(CC(C4)C2)C3)c(=O)c2ccc(Cl)c(C)c21`, the inhibition constant Ki at Cannabinoid receptor 1 is more than 10000 nM; at Cannabinoid receptor 2, 25.5 nM. For the same compound, in the assay listed under Homo sapiens, the Ratio Ki was more than 393.
Take `CCCCCn1cc(C(=O)NC23CC4CC(CC(C4)C2)C3)c(=O)c2ccc(S(=O)(=O)c3ccccc3)cc21`: the inhibition constant Ki on Cannabinoid receptor 1 worked out at 6.1 nM; on Cannabinoid receptor 2 it was 0.9 nM.
For the compound `CCCCCn1cc(C(=O)N[C@H](C)c2ccccc2)c(=O)c2ccc(F)cc21`, the Ki at Cannabinoid receptor 1 came out at 14.3 nM; at Cannabinoid receptor 2, 10.7 nM. The Ratio Ki in the assay filed under Homo sapiens is 1.3.
